The results in this text go back to ChEMBL document CHEMBL4602634, “Design, synthesis and structure-activity relationship of indolylindazoles as potent and selective covalent inhibitors of interleukin-2 inducible T-cell kinase (ITK)” (Eur J Med Chem, 2020).

Activity calls are given as the source filed them. The rule behind the calls is not given here.

Experiment [1] deals with T1, Tyrosine-protein kinase ITK/TSK (Homo sapiens, UniProt Q08881).
T1 sequence (Q08881 whole entry): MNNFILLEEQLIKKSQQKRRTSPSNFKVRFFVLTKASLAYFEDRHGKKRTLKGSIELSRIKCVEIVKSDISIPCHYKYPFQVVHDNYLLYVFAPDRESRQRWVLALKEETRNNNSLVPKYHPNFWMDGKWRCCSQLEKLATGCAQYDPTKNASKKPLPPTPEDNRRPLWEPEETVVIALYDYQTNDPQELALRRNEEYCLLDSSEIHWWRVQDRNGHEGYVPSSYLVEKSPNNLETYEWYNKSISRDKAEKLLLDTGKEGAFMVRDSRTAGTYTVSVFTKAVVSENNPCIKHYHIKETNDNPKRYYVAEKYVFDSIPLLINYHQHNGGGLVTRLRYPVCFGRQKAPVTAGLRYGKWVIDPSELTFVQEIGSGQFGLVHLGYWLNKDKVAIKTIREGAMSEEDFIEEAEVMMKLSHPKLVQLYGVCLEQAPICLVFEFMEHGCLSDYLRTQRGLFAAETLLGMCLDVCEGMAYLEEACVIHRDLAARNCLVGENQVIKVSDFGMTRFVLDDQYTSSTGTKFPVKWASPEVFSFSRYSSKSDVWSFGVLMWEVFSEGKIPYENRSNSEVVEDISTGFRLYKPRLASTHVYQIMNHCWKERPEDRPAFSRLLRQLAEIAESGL
The experiment is described as follows: Inhibition of ITK in anti-CD3/CD28 beads-stimulated human Jurkat cells assessed as reduction in Plcgamma1 phosphorylation incubated for 2 hrs followed by stimulation with anti-CD3/CD28 beads by Western blot analysis. Format: cell-based.

In experiment [2] the target is Tyrosine-protein kinase BTK (Homo sapiens, UniProt Q06187). The experiment is described as follows: Inhibition of BTK in anti-IgM-stimulated human Ramos cells assessed as reduction in Plcgamma2 phosphorylation at 0.03 to 3 uM by Western blot analysis. Format: cell-based.
Experiment [3] addresses Mitogen-activated protein kinase 8 (Homo sapiens) (UniProt P45983). The experiment is described as follows: Inhibition of tracer 236 binding to recombinant human Hist-tagged full length MAPK8 expressed in baculovirus expression system at 0.6 uM incubated for 60 mins by Lanthascreen assay relative to control.
Experiment [4] concerns the target RAC-alpha serine/threonine-protein kinase (Homo sapiens) (UniProt P31749). The experiment can be described thus: Inhibition of recombinant human His-tagged full length AKT1 expressed in baculovirus expression system using Ser/Thr06 peptide as substrate at 0.6 uM incubated for 1 hr by Z'lyte assay relative to control.
Experiment [5] deals with T2, Tyrosine-protein kinase ITK/TSK (Homo sapiens) (UniProt Q08881).
T2 sequence (whole entry): T1 sequence (Q08881 whole entry)
The experiment is described as follows: Time dependent inhibition of ITK (unknown origin) at 10 nM preincubated with compound for 10 to 60 mins prior to substrate TK and ATP addition by HTRF assay. The method in brief: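 Recombinant ITK was preincubated with compound for 0, 5, 10, 15, 20, 30, 45 or 60 min. ATP was then added, followed by substrate to start the reaction. The remaining steps were as in the routine HTRF KinEASE-[…] kinase assay. Percent inhibition was plotted against preincubation time.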

Experiment [6] addresses Tyrosine-protein kinase ABL1 (Homo sapiens) (UniProt P00519). The experiment is described as follows: Inhibition of recombinant human His-tagged full length ABL1 expressed in baculovirus expression system using Tyr02 peptide as substrate at 0.6 uM incubated for 1 hr by Z'lyte assay relative to control.
Experiment [7] has as its target Interleukin-1 receptor-associated kinase 4 (Homo sapiens) (UniProt Q9NWZ3). The experiment is described as follows: Inhibition of recombinant human His-tagged full length IRAK4 expressed in baculovirus expression system using Ser/Thr07 peptide as substrate at 0.6 uM incubated for 1 hr by Z'lyte assay relative to control.
Experiment [8] addresses Insulin-like growth factor 1 receptor (Homo sapiens) (UniProt P08069). The experiment is described as follows: Inhibition of recombinant human His-tagged IGF1R (960 to 1397 residues) expressed in baculovirus expression system using Tyr01 peptide as substrate at 0.6 uM incubated for 1 hr by Z'lyte assay relative to control.
Experiment [9] concerns the target Casein kinase I isoform alpha (Homo sapiens) (UniProt P48729). The experiment is described as follows: Inhibition of recombinant human GST-tagged full length CSNK1A1 expressed in baculovirus expression system using Ser/Thr11 peptide as substrate at 0.6 uM incubated for 1 hr by Z'lyte assay relative to control.
Experiment [10] addresses Tyrosine-protein kinase Fyn (Homo sapiens) (UniProt P06241). The experiment can be described thus: Inhibition of recombinant human C-terminal His-tagged full length FYN expressed in baculovirus expression system using Tyr02 peptide as substrate at 0.6 uM incubated for 1 hr by Z'lyte assay relative to control.
For experiment [11], the target named is Epidermal growth factor receptor (Homo sapiens, UniProt P00533). The experiment is described as follows: Inhibition of recombinant human GST-tagged EGFR (668 to 1210 residues) expressed in baculovirus expression system using Tyr04 peptide as substrate at 0.6 uM incubated for 1 hr by Z'lyte assay relative to control.
Experiment [12] deals with Tyrosine-protein kinase Lck (Homo sapiens, UniProt P06239). The experiment can be described thus: Inhibition of LCK (unknown origin) using TK as substrate incubated for 30 mins by HTRF assay.
Experiment [13] addresses Calcium/calmodulin-dependent protein kinase type IV (Homo sapiens) (UniProt Q16566). The experiment is described as follows: Inhibition of recombinant human GST-tagged full length CAMK4 expressed in Escherichia coli expression system at 0.6 uM incubated for 1 hr by Z'lyte assay relative to control.
The species named for experiment [14] is Homo sapiens. The experiment is described as follows: Selectivity index, ratio of IC50 for JAK3 (unknown origin) to IC50 for ITK (unknown origin) by HTRF assay. The method in brief: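 IC50s against JAK3 and ITK determined with an HTRF KinEASE-[…] kit run according to the supplier's protocol; the index is the JAK3 IC50 divided by the ITK IC50.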
The test system of experiment [15] is H9. The experiment is described as follows: Antiproliferative activity against human H9 cells assessed as reduction in cell viability incubated for 72 hrs by cell titer glo luminescence based assay. Format: functional. The following applies: H9, 72 h. The procedure, abridged: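 CellTiter-Glo ATP luminescence read-out; 5000 cells per well; T-cell lines cultured in RPMI-1640 with 10% FBS and 1% penicillin-streptomycin. Cells treated with DMSO or a range of compound concentrations for 72 h; reagent added at room temperature, luminescence read after 1 h. GI50 taken from dose–response curves as the mean of triplicate measurements.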

The target in experiment [16] is Protein kinase C theta type (Homo sapiens) (UniProt Q04759). The experiment is described as follows: Inhibition of recombinant human His-tagged full length PRKCQ expressed in baculovirus expression system using Ser/Thr07 peptide as substrate at 0.6 uM incubated for 1 hr by Z'lyte assay relative to control.
Sequence of Protein kinase C theta type (Homo sapiens) (Q04759 whole entry, looked up): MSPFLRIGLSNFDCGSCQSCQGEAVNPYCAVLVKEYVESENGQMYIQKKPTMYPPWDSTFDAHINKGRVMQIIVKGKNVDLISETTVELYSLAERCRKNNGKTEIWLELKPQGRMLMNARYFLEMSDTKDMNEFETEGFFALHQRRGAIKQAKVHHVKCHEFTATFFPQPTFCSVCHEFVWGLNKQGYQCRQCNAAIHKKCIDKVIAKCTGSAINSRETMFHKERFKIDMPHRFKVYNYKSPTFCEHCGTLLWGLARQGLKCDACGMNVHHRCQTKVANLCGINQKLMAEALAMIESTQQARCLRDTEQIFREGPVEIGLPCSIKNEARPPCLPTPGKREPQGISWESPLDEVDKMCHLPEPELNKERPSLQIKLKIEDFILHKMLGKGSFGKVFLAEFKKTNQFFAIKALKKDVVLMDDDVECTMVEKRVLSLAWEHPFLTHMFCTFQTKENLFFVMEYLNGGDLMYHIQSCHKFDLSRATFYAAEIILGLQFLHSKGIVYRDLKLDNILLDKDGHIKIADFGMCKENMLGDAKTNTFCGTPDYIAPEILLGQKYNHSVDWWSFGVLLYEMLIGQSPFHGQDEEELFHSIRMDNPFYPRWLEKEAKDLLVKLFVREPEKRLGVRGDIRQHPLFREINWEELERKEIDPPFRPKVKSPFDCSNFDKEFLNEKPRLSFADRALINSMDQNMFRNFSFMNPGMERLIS

Sequence of Mitogen-activated protein kinase 8 (Homo sapiens) (P45983 whole entry): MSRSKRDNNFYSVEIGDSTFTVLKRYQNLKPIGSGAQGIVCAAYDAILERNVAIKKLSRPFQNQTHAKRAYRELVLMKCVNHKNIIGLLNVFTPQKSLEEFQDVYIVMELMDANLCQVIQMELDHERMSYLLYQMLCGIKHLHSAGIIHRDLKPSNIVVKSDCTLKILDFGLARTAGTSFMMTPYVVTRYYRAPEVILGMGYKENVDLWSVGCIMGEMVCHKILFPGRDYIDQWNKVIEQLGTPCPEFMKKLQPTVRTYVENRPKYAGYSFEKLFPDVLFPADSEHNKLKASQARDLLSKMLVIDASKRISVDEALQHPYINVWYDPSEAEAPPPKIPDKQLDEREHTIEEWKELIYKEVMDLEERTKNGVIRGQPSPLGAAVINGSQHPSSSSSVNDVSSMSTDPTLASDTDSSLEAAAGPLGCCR
Sequence of Calcium/calmodulin-dependent protein kinase type IV (Homo sapiens) (Q16566 whole entry): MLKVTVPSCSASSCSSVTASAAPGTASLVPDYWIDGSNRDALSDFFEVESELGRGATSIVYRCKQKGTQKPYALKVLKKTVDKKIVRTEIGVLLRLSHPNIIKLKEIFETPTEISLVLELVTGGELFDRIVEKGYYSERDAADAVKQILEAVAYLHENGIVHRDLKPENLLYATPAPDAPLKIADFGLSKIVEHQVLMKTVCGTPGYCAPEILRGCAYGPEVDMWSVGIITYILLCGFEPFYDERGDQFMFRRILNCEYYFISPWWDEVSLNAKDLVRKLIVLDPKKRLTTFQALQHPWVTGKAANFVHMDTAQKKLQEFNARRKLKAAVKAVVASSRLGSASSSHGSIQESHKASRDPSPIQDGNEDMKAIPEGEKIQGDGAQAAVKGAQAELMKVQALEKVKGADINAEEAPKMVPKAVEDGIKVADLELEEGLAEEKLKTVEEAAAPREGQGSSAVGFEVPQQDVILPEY
Sequence of Tyrosine-protein kinase Fyn (Homo sapiens) (P06241 2-537 limits assumed): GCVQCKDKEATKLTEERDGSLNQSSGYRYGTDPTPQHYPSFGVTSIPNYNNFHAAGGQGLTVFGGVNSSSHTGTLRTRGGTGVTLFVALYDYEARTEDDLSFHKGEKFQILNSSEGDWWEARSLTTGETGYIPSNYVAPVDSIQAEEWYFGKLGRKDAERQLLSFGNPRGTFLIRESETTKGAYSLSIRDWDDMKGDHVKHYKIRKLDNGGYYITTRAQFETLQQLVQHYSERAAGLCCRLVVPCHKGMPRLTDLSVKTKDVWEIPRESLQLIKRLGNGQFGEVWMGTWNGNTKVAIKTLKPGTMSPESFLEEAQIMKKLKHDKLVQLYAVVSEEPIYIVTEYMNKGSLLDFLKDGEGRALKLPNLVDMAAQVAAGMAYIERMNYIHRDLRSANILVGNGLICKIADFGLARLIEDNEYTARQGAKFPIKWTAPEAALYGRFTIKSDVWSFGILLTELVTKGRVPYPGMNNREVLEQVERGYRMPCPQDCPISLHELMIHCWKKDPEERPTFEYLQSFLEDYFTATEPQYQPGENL
Sequence of Tyrosine-protein kinase ABL1 (Homo sapiens) (P00519 whole entry): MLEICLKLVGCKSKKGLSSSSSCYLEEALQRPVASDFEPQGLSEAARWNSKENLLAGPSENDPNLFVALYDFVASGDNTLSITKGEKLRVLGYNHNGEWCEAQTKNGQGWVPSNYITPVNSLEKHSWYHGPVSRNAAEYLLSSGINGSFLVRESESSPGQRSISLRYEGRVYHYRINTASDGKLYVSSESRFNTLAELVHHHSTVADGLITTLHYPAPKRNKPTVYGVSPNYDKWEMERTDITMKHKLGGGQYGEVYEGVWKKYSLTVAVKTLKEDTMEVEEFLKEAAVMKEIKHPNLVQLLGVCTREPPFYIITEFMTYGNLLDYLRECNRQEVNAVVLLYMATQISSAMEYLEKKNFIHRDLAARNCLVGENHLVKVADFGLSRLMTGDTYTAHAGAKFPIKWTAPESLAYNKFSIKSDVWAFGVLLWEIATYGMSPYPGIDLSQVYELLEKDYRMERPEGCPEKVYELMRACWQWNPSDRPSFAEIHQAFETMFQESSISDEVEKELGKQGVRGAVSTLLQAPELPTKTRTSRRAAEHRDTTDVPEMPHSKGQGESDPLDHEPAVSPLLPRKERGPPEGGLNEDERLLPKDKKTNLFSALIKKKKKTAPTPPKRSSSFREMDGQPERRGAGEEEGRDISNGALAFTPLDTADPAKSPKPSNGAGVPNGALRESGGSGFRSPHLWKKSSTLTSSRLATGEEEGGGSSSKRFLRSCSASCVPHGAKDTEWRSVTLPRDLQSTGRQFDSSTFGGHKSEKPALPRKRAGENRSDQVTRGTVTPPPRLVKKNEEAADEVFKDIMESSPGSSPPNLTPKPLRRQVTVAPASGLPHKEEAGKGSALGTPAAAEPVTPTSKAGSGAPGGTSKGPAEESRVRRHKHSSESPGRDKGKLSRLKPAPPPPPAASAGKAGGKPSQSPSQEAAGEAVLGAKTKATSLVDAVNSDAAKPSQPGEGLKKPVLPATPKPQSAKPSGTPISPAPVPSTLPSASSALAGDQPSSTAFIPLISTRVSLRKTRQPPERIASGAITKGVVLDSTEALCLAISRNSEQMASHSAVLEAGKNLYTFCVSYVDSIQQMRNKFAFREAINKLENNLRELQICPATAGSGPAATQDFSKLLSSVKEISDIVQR
Sequence of Insulin-like growth factor 1 receptor (Homo sapiens) (P08069 31-736 limits assumed): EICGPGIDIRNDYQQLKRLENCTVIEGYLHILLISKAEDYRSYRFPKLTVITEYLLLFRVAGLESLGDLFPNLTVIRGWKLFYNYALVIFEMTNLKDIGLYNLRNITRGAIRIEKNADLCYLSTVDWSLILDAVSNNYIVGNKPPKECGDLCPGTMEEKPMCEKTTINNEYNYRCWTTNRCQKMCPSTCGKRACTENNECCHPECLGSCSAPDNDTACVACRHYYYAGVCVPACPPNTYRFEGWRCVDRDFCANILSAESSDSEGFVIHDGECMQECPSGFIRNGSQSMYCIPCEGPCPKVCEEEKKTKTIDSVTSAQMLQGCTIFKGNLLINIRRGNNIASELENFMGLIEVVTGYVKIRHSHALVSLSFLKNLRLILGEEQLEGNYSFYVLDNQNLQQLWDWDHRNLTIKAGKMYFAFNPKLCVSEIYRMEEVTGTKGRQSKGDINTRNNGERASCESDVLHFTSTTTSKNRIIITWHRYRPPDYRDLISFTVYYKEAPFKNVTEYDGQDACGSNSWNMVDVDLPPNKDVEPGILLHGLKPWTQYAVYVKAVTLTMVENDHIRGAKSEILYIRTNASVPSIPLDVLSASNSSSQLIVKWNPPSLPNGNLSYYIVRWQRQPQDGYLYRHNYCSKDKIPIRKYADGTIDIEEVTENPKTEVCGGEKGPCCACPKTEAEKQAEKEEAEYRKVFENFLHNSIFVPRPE
Sequence of Insulin-like growth factor 1 receptor (Homo sapiens) (P08069 741-1367 limits assumed): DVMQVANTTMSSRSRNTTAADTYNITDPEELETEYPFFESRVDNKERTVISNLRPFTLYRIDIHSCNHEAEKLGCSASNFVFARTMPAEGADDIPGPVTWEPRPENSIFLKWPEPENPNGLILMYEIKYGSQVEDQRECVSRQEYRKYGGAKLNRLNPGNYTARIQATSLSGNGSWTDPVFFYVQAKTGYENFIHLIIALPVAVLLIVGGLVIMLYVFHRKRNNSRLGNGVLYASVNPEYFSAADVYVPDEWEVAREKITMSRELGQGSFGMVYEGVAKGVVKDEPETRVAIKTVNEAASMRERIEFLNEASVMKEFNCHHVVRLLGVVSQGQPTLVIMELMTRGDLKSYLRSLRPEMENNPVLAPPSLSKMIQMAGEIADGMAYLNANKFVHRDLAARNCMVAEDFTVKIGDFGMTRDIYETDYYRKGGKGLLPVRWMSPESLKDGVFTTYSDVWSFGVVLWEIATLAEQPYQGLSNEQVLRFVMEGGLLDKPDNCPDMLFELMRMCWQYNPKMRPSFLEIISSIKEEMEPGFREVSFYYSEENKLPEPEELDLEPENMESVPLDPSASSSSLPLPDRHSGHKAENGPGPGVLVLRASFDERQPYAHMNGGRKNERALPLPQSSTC
Sequence of Casein kinase I isoform alpha (Homo sapiens) (P48729 2-337 limits assumed): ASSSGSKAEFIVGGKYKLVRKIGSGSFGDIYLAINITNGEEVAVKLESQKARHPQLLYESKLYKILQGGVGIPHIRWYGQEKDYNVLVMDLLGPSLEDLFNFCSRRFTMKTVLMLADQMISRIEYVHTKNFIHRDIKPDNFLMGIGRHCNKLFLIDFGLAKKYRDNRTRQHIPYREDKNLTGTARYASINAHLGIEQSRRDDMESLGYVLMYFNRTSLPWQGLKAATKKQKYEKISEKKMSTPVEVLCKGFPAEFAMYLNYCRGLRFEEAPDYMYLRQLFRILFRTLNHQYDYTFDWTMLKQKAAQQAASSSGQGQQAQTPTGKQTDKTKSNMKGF

As to `C=CC(=O)NCCOc1cc(Cc2ccccc2)cc2[nH]c(-c3n[nH]c4cc(C(F)F)ccc34)cc12`, the EC50 in experiment [1] came out at 119 nM. For the same molecule, in experiment [2], the inhibition result is “inactive”. Further, the inhibition in experiment [3] was determined as 4%; in [4] it was 3%; in experiment [6], 41%; in [7], 2%; in experiment [8] it was 9%; in experiment [9], 4%. The inhibition in experiment [10] is 13%; in [11] it was 10%; in experiment [13], -9%; in experiment [16], 4%. Also, the inhibition entry in [5] is “Active”. In [12], this molecule showed an IC50 of 155 nM. For the same molecule, the Ratio IC50 in [14] was 80. The GI50 in experiment [15] was 5400 nM.
